Each structure is given as a SMILES string. Active and inactive are the calls of the source. Unless noted, no stated cut-off is given here; in the data, active means inhibition above about 30%; inactive means the rest.

Test [1] is described as follows: SK-BR-3 cell growth inhibitors, pilot screen, 24 h, human (AID 572;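 active means viability at or below 10% of carrier control in both of two separate runs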;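 further: compound exposure lasted between 18 and 24 h rather than exactly 24 h; 100% = carrier-treated control wells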). The conditions noted are these: SK-BR-3 viability, CellTiter-Glo luminescence, at 10 µM, stronger effect = lower value. Background: In ATP-based viability assays light output follows the ATP content of the culture.
Test [2] in a line: HUVEC growth inhibition – cell-based, human, primary screen (AID 575;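 active means viability at or below 30% in both replicate assays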;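 further: 100% = median of untreated cell wells with 0.1% DMSO on each plate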). The conditions noted are these: HUVEC proliferation, CellTiter-Glo luminescence, 72 h; at 10 µM; stronger effect = lower value. In short, it runs like this: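 Test system: HUVEC primary cells. Quantity: 1250 endothelial cells in each well. Dosing: single-point 10 µM, DMSO 0.1% final. Incubation: 72 h treatment at 37 °C. Measured by: CTG luminescence. Control set: DMSO cell controls and MePR drug controls. Plate: collagen-coated 384-well format.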

A short description of test [3]: growth inhibitors of H69AR lung tumor, primary screen, human, duplicate replicates (AID 580;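 active means viability at or under a set limit in both replicates, limit being median viability minus 3 SD, cut at about 48% in these data, passing the limit was not always enough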;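 further: 100% = mean luminescence of untreated wells and 0% = no signal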). The conditions noted are these: H69AR lung tumor cells viability, ATP luminescence, 72 h; at 10 µM; stronger effect = lower value.
A short description of test [4]: reversal of MRP1-mediated doxorubicin resistance, pilot screen, H69AR cells, doxorubicin co-treatment (AID 601;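 active means viability loss from added drug above about 55%, and viability with drug at most 40%, in both replicates, limit read from the data, passing the limit was not always enough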). The note with it: CellTiter-Glo, 72 h, at 10 µM; for differential viability (reversal): stronger effect = higher value.
Test [5] is described as follows: 384-well plate pilot, post-Golgi transport modulator project, inhibition of yeast transport mutant growth (AID 636; in the data active means inhibition above about 31%). The conditions noted are these: absorbance 615 nm, about 18 h, stronger effect = higher value.
The nature of test [6]: growth suppression of yeast trafficking mutant, preliminary HTS, modulators of trafficking downstream of Golgi apparatus project, 1536-format plate, OD 615 nm (AID 637). The conditions noted are these: yeast transport mutant growth, absorbance 615 nm, 18 h; stronger effect = higher value.
Setting [7] is: H69AR cells + 2 uM doxorubicin, measured here: viability with 2 uM doxorubicin, stronger effect = lower value.
[8] abbreviates: H69AR cells, compound alone cytotoxicity.

Usually viability stands for a read-out of living cells in per cent, often relative to untreated cells. As a reminder, the inhibition is the change of the read-out against control, counted positive when it falls. Turning to `CCOc1ccccc1-c1nc(-c2ccc(C)nc2OC)no1`, the viability in test [1] is 123% (inactive); in test [2] it was 95.9% (inactive); in test [3], 81.9% (inactive); in test [4] (setting [7]) it was 82.2%; in test [4] (setting [8]), 81.9%. For the same compound, in test [4] (H69AR cells + 2 uM doxorubicin), the differential viability (reversal) was -0.315% (inactive). In addition, the results for the inhibition in test [5] and in test [6] were -0.78% (inactive) and 5.74% (inactive), respectively.
In the case of `O=C(CN1CCC(n2nnc3ccccc32)CC1)Nc1ccc2c(c1)CCC2`, the viability was 64% (inactive) in test [1]; 92% (inactive) in test [2]; 89.3% (inactive) in test [3]; 88.1% in test [4] (setting [7]); 89.3% in test [4] (setting [8]). Besides, the differential viability (reversal) in test [4] (H69AR cells + 2 uM doxorubicin) is 1.24% (inactive). The inhibition is -8.63% (inactive) in test [5] and 2% (inactive) in test [6].
With `COc1ccccc1OCc1nc2ccccc2[nH]1`, the viability was 69% (inactive) in test [1]; 88.5% (inactive) in test [2]; 99.3% (inactive) in test [3]; 104% in test [4] (setting [7]); 99.3% in test [4] (setting [8]). The differential viability (reversal) in test [4] (H69AR cells + 2 uM doxorubicin) is -5.04% (inactive). Moreover, the inhibition was -6.16% (inactive) in test [5] and -0.55% (inactive) in test [6].
Consider `COc1ccc(N2C(=O)C(Cl)=C(N3CCCC3)C2=O)cc1`, for which the viability in test [1] was 97% (inactive); in test [2], 86.1% (inactive); in test [3] it was 94.7% (inactive); in test [4] (setting [7]) it was 84.8%; in test [4] (setting [8]), 94.7%. Moreover, in test [4] (H69AR cells + 2 uM doxorubicin), the differential viability (reversal) was 9.9% (inactive). The inhibition in test [5] was -6.08% (inactive); in test [6], -6.18% (inactive).
`O=c1c2cnn(-c3ccccc3)c2ncn1/N=C/c1ccncc1`: the viability in test [1] was 125% (inactive); in test [2] it was 108% (inactive); in test [3] it was 101% (inactive); in test [4] (setting [7]), 82.2%; in test [4] (setting [8]), 101%. The differential viability (reversal) in test [4] (H69AR cells + 2 uM doxorubicin) is 18.9% (inactive). Moreover, the inhibition was -5.07% (inactive) in test [5] and -4.91% (inactive) in test [6].
As for `O=C(COC(=O)CCOc1ccccc1)Nc1ccc(Cl)cn1`, the viability is 75% (inactive) in test [1]; 102% (inactive) in test [2]; 91% (inactive) in test [3]; 108% in test [4] (setting [7]); 91% in test [4] (setting [8]). The differential viability (reversal) in test [4] (H69AR cells + 2 uM doxorubicin) was -17% (inactive). For the same compound, the inhibition is -2.74% (inactive) in test [5] and -4.36% (inactive) in test [6].
Take `CC(C(=O)NC(=O)NC1CCCCC1)N1CCN(c2ccccn2)CC1` (centres undefined): the viability is 96% (inactive) in test [1]; 95.6% (inactive) in test [2]; 104% (inactive) in test [3]; 88.9% in test [4] (setting [7]); 104% in test [4] (setting [8]). For the same compound, in test [4] (H69AR cells + 2 uM doxorubicin), the differential viability (reversal) is 14.7% (inactive). Besides, the inhibition in test [5] is -2.4% (inactive); in test [6], -3.27% (inactive).
Take `COCCCN(Cc1ccccn1)S(=O)(=O)Cc1ccccc1`: the viability in test [1] was 130% (inactive); in test [2] it was 83.5% (inactive); in test [3], 105% (inactive); in test [4] (setting [7]), 86.7%; in test [4] (setting [8]), 105%. Further, the differential viability (reversal) in test [4] (H69AR cells + 2 uM doxorubicin) is 17.9% (inactive). Further, the inhibition is -4.11% (inactive) in test [5] and -9.68% (inactive) in test [6].
In the case of `O=C(O)c1cccc(COCC(F)(F)C(F)F)c1`, the viability in test [1] was 90% (inactive); in test [2], 88.2% (inactive); in test [3], 102% (inactive); in test [4] (setting [7]), 95.9%; in test [4] (setting [8]), 102%. Also, in test [4] (H69AR cells + 2 uM doxorubicin), the differential viability (reversal) is 6.01% (inactive). Also, the inhibition was -0.41% (inactive) in test [5] and -3.87% (inactive) in test [6].
As for `CC1=Nn2c(nnc2-c2ccc(F)cc2)SC1`, the viability in test [1] is 85% (inactive); in test [2] it was 97% (inactive); in test [3], 97.2% (inactive); in test [4] (setting [7]) it was 96.6%; in test [4] (setting [8]) it was 97.2%. In addition, the differential viability (reversal) in test [4] (H69AR cells + 2 uM doxorubicin) is 0.585% (inactive). The figures for the inhibition in test [5] and in test [6] were -5.14% (inactive) and -2.55% (inactive), respectively.
Turning to `O=S(=O)(c1ccc(Br)s1)N1CCN(c2ccccc2)CC1`, the viability in test [1] was 90% (inactive); in test [2], 96.9% (inactive); in test [3], 87.6% (inactive); in test [4] (setting [7]), 91.7%; in test [4] (setting [8]), 87.6%. In test [4] (H69AR cells + 2 uM doxorubicin), the differential viability (reversal) is -4.09% (inactive). In addition, the inhibition is -3.78% (inactive) in test [5] and -3.27% (inactive) in test [6].
Turning to `COc1ccc(-n2nnnc2SCC(=O)c2ccc(O)c(O)c2)cc1`, the viability in test [1] is 74% (inactive); in test [2], 58.6% (inactive); in test [3], 34.7% (active); in test [4] (setting [7]), 76.6%; in test [4] (setting [8]), 34.7%. The differential viability (reversal) in test [4] (H69AR cells + 2 uM doxorubicin) was -41.9% (inactive). Also, the inhibition in test [5] is -5.89% (inactive); in test [6] it was -1.45% (inactive).
Regarding `Cc1cc(C(=O)CSc2nnc(-c3ccccc3)n2C)c(C)n1C`, the viability is 83% (inactive) in test [1]; 107% (inactive) in test [2]; 95.5% (inactive) in test [3]; 98.5% in test [4] (setting [7]); 95.5% in test [4] (setting [8]). For the same compound, the differential viability (reversal) in test [4] (H69AR cells + 2 uM doxorubicin) is -3% (inactive). The inhibition in test [5] was 1.78% (inactive); in test [6], 0.73% (inactive).
On to `COC(=O)c1sc(N)c(C(=O)OC)c1COC(=O)C1CC(=O)N(Cc2ccco2)C1` (centres undefined), for which the viability was 84% (inactive) in test [1]; 103% (inactive) in test [2]; 72.8% (inactive) in test [3]; 78.9% in test [4] (setting [7]); 72.8% in test [4] (setting [8]). Besides, the differential viability (reversal) in test [4] (H69AR cells + 2 uM doxorubicin) is -6.05% (inactive). Moreover, the inhibition in test [5] was -4.19% (inactive); in test [6], -2.18% (inactive).
With `COCCc1ccc(OCC(O)CNC(C)C)cc1` (centres undefined), the viability in test [1] is 117% (inactive); in test [2], 70.4% (inactive); in test [3], 98.3% (inactive); in test [4] (setting [7]), 106%; in test [4] (setting [8]), 98.3%. Further, the differential viability (reversal) in test [4] (H69AR cells + 2 uM doxorubicin) is -7.28% (inactive). Further, the inhibition in test [5] was -2.86% (inactive); in test [6], 1.33% (inactive).
`CC(C)Cc1ccc(C(C)C(=O)O)cc1` (centres undefined): the viability was 99% (inactive) in test [1]; 84.3% (inactive) in test [2]; 97.8% (inactive) in test [3]; 92.3% in test [4] (setting [7]); 97.8% in test [4] (setting [8]). The differential viability (reversal) in test [4] (H69AR cells + 2 uM doxorubicin) is 5.44% (inactive). Besides, the inhibition in test [5] was -1.95% (inactive); in test [6], 7.17% (inactive).
In the case of `CC[C@H](C)C(=O)O[C@H]1C[C@@H](C)C=C2C=C[C@H](C)[C@H](CC[C@@H]3C[C@@H](O)CC(=O)O3)[C@H]21`, the viability was 110% (inactive) in test [1]; 50.6% (inactive) in test [2]; 72.2% (inactive) in test [3]; 78.7% in test [4] (setting [7]); 72.2% in test [4] (setting [8]). In test [4] (H69AR cells + 2 uM doxorubicin), the differential viability (reversal) was -6.58% (inactive). Further, the inhibition is -1.82% (inactive) in test [5] and 2.83% (inactive) in test [6].
`O=C(COC(=O)C12CC3CC(CC(C3)C1)C2)NCc1ccco1`: the viability in test [1] was 101% (inactive); in test [2], 98.5% (inactive); in test [3] it was 64.6% (inactive); in test [4] (setting [7]), 86%; in test [4] (setting [8]) it was 64.6%. Also, the differential viability (reversal) in test [4] (H69AR cells + 2 uM doxorubicin) was -21.4% (inactive). Moreover, the inhibition in test [5] is -4.16% (inactive); in test [6], -3.93% (inactive).

Values taken from PubChem BioAssay.
